In ChEMBL document CHEMBL4765334, “Chemical profiling of HIV-1 capsid-targeting antiviral PF74” (Eur J Med Chem, 2020):

Experiments:
[1] = test system: Human immunodeficiency virus 1; assay: Antiviral activity against HIV1 NL4-3 infected in human TZM-GFP cells assessed as number of GFP positive cells incubated for 48 hrs by imaging reader; type: functional, organism-based; settings: Human immunodeficiency virus 1, NL4-3, TZM
How it was run: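 TZM-GFP cells seeded 1 × 10^4/well and given increasing compound concentrations 24 h later; infected with HIV-1 NL4-3 (MOI = 1) after a further 24 h. Read-out after 48 h: GFP-positive cell counts (LTR-driven) versus DMSO controls. EC50 fitted as log(inhibitor) vs normalized response, variable slope, per experiment and averaged; mean ± SD, duplicates, at least two independent experiments.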

[2] = (§1) Cytotoxicity against human TZM-GFP cells incubated for 72 hrs by XTT assay; type: cell-based; settings: TZM-GFP cells
How it was run: (§2)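 TZM-GFP cells seeded at 1 × 10^4 per well and exposed continuously to increasing compound concentrations for 72 h. Viable cell number read by XTT proliferation kit. CC50 fitted as log(inhibitor) vs normalized response, variable slope, per independent assay and averaged. Run in duplicate, at least two independent experiments, reported as mean ± standard deviation.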

[3] = test system: Human immunodeficiency virus 1; assay: Binding affinity to covalently-crosslinked hexameric HIV1 capsid protein A14C/E45C/W184A/M185A mutant expressed in Escherichia coli BL21(DE3)RIL assessed as change in melting temperature at 20 uM incubated for 30 mins by thermal shift dye based fluorescence analysis
How it was run: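 Thermal shift: 15 μM CA121 in 50 mM sodium phosphate pH 8.0 with Sypro Orange and compound at 20 μM final or DMSO control. Heated 25 to 95 °C at 0.2 °C/10 s; fluorescence Ex 475–500, Em 520–590 nm. ΔTm = Tm(compound) − T0(DMSO) for CA hexamer melting.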

[4] = test system: Human immunodeficiency virus 1; assay: Antiviral activity against HIV1 NL4-3 infected in human TZM-GFP cells assessed as number of GFP positive cells at 2 uM incubated for 48 hrs by imaging reader; type: functional; settings: Human immunodeficiency virus 1, NL4-3, TZM
How it was run: (§3)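 TZM-GFP cells seeded 1 × 10^4/well; after 24 h medium replaced with compound at the stated single concentration, then 24 h later infected with HIV-1 (MOI = 1). After 48 h, GFP-positive cells counted by imaging and percent inhibition determined versus DMSO controls. Duplicate wells, at least two independent experiments.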

[5] = test system: Human immunodeficiency virus 1; assay: Antiviral activity against HIV1 NL4-3 infected in human TZM-GFP cells assessed as number of GFP positive cells at 20 uM incubated for 48 hrs by imaging reader; type: functional; settings: Human immunodeficiency virus 1, NL4-3, TZM; how it was run: as §3
TZM = assay: as §1; type: cell-based; settings: tzm, 72 h; how it was run: as §2
[6] = Stability of the compound in human plasma assessed as half life incubated for 3 hrs by LC-MS/MS analysis; type: ADME, cell-free
[7] = Stability of the compound in mouse plasma assessed as half life incubated for 3 hrs by LC-MS/MS analysis; type: ADME, cell-free
[8] = Metabolic stability at phase 1 in human liver microsomes assessed as half life at 1 uM by LC-MS/MS analysis; type: ADME, Microsome
[9] = Metabolic stability at phase 1 in mouse liver microsomes assessed as half life at 1 uM by LC-MS/MS analysis; type: ADME, Microsome; settings: for t1/2: microsomes, 1 µM; for half-life at 1 µM: liver microsomes
[10] = Metabolic stability at phase 1 in human liver microsomes assessed as half life at 1 uM in presence of Cobi-cistat CYP3A inhibitor by LC-MS/MS analysis; type: ADME, Microsome
[11] = Metabolic stability at phase 1 in mouse liver microsomes assessed as half life at 1 uM in presence of Cobi-cistat CYP3A inhibitor by LC-MS/MS analysis; type: ADME, Microsome

| SMILES | EC50 [1] | CC50 at 72 h [2] | ΔTm [3] | inhibition at 2 µM [4] | inhibition at 20 µM [5] | CC50 (TZM) | t1/2 [6] | t1/2 [7] | t1/2 [8] | t1/2 [9] | half-life at 1 µM [9] | t1/2 [10] | t1/2 [11] |
| --- | --- | --- | --- | --- | --- | --- | --- | --- | --- | --- | --- | --- | --- |
| CN(C(=O)[C@H](Cc1ccccc1)NC(=O)Cc1c[nH]c2ccccc12)c1ccccc1 | 0.46 µM | > 100 µM | 6.1 °C | – | – | – | – | – | – | – | – | – | – |
| CN(C(=O)[C@H](Cc1ccccc1)NC(=O)CCc1c[nH]c2ccccc12)c1ccccc1 | – | – | 2.3 °C | 0% | 98% | > 50 µM | – | – | – | – | – | – | – |
| COc1ccc(N(C)C(=O)[C@H](Cc2ccccc2)NC(=O)Cc2c[nH]c3ccccc23)cc1 | 0.23 µM | – | 6.2 °C | – | – | > 100 µM | > 360 min | > 360 min | 1.6 min | 0.6 min | – | – | – |
| Cc1ccc(N(C)C(=O)[C@H](Cc2ccccc2)NC(=O)Cc2c[nH]c3ccccc23)cc1 | 0.28 µM | – | 6.6 °C | – | – | 66 µM | > 360 min | > 360 min | 1.5 min | 0.6 min | – | – | – |
| CN(C(=O)[C@H](Cc1ccccc1)NC(=O)Cc1c[nH]c2ccccc12)c1cccc(F)c1 | – | 50 µM | 2.5 °C | 39% | 97% | – | – | – | – | – | – | – | – |
| CCN(C(=O)[C@H](Cc1ccccc1)NC(=O)Cc1c(C)[nH]c2ccccc12)c1ccccc1 | 0.25 µM | – | 8.5 °C | – | – | 82 µM | > 360 min | > 360 min | 0.9 min | – | 0.5 min | – | – |
| CCn1cc(CC(=O)N[C@@H](Cc2ccccc2)C(=O)N(C)c2ccc(F)cc2)c2ccccc21 | 0.27 µM | – | 7.1 °C | – | – | 18 µM | > 360 min | > 360 min | 1.3 min | – | 0.5 min | – | – |
| CC(C)n1cc(CC(=O)N[C@@H](Cc2ccccc2)C(=O)N(C)c2ccc(F)cc2)c2ccccc21 | 0.37 µM | – | 6.5 °C | – | – | 18 µM | > 360 min | > 360 min | 0.9 min | – | 0.5 min | – | – |
| CCN(C(=O)[C@H](Cc1ccccc1)NC(=O)Cc1c(C)n(C(C)C)c2ccccc12)c1ccccc1 | – | – | 7 °C | 39% | 99.7% | 23 µM | – | – | – | – | – | – | – |
| CN(C(=O)[C@H](Cc1ccccc1)NC(=O)Cc1c[nH]c2ccccc12)c1cccc(C(F)(F)F)c1 | – | – | 2.8 °C | 16% | 96% | < 50 µM | – | – | – | – | – | – | – |
| Cc1[nH]c2ccccc2c1CC(=O)N[C@@H](Cc1ccccc1)C(=O)N(C)c1cccc(Cl)c1 | 1.2 µM | < 50 µM | 7.6 °C | – | – | – | – | – | – | – | – | – | – |
| Cc1c(CC(=O)N[C@@H](Cc2ccccc2)C(=O)N(C)c2ccccc2)c2ccccc2n1C(C)C | 0.28 µM | – | 7.8 °C | – | – | 16 µM | > 360 min | > 360 min | 0.6 min | – | 0.5 min | – | – |
| CN(C(=O)[C@H](Cc1ccccc1)NC(=O)Cc1c[nH]c2ccccc12)c1cccc(Cl)c1 | – | – | 4.9 °C | 38% | 99.5% | < 50 µM | – | – | – | – | – | – | – |
| Cc1cccc(N(C)C(=O)[C@H](Cc2ccccc2)NC(=O)Cc2c[nH]c3ccccc23)c1 | – | – | 1.6 °C | 37% | 98% | > 50 µM | – | – | – | – | – | – | – |
| Cc1[nH]c2ccccc2c1CC(=O)N[C@@H](Cc1ccccc1)C(=O)N(C)c1ccc(F)cc1 | 0.67 µM | – | 7 °C | – | – | > 50 µM | > 360 min | > 360 min | 1 min | – | 0.5 min | – | – |
| Cc1[nH]c2ccccc2c1CC(=O)N[C@@H](Cc1cccc(Br)c1)C(=O)N(C)c1ccccc1 | – | – | 3.4 °C | 0% | 94% | < 50 µM | – | – | – | – | – | – | – |
| COc1ccc(N(C)C(=O)[C@H](Cc2ccccc2)NC(=O)Cc2c(C)[nH]c3ccccc23)cc1 | 0.63 µM | – | 8.4 °C | – | – | > 100 µM | > 360 min | > 360 min | 1 min | 0.7 min | – | – | – |
| CCn1c(C)c(CC(=O)N[C@@H](Cc2ccccc2)C(=O)N(C)c2ccc(F)cc2)c2ccccc21 | 0.22 µM | – | 10.7 °C | – | – | 19 µM | > 360 min | > 360 min | 1 min | – | 0.5 min | – | – |
| Cc1ccc(N(C)C(=O)[C@H](Cc2ccccc2)NC(=O)Cc2c(C)[nH]c3ccccc23)cc1 | 0.31 µM | – | 9.1 °C | – | – | 72 µM | > 360 min | > 360 min | 0.9 min | – | 0.5 min | – | – |
| Cc1c(CC(=O)N[C@@H](Cc2ccccc2)C(=O)N(C)c2ccc(F)cc2)c2ccccc2n1C(C)C | 0.32 µM | – | 7.5 °C | – | – | 20 µM | > 360 min | > 360 min | 0.6 min | – | 0.5 min | – | – |
| CN(C(=O)[C@H](Cc1ccccc1)NC(=O)Cc1c[nH]c2ccccc12)c1ccc(F)cc1 | 1.8 µM | – | 3.3 °C | – | – | > 100 µM | > 360 min | > 360 min | 1.3 min | – | 0.5 min | – | – |
| CCn1c(C)c(CC(=O)N[C@@H](Cc2ccccc2)C(=O)N(C)c2ccccc2)c2ccccc21 | 0.28 µM | – | 10.8 °C | – | – | 21 µM | > 360 min | > 360 min | 1 min | – | 0.5 min | – | – |
| CN(C(=O)[C@H](Cc1ccccc1)NC(=O)Cc1c[nH]c2ccccc12)c1ccc(Br)cc1 | 0.14 µM | – | 8.3 °C | – | – | 45 µM | > 360 min | > 360 min | 2.1 min | 0.7 min | – | 131 min | 52 min |
| COc1cccc(N(C)C(=O)[C@H](Cc2ccccc2)NC(=O)Cc2c[nH]c3ccccc23)c1 | – | – | 1.3 °C | 41% | 97% | > 50 µM | – | – | – | – | – | – | – |
| Cc1[nH]c2ccccc2c1CC(=O)N[C@@H](Cc1ccccc1)C(=O)N1CCC[C@H]1C(=O)Nc1ccccc1 | > 20 µM | > 50 µM | 0.6 °C | – | – | – | – | – | – | – | – | – | – |
| CC(C)n1cc(CC(=O)N[C@@H](Cc2ccccc2)C(=O)N(C)c2ccccc2)c2ccccc21 | 0.33 µM | – | 6 °C | – | – | 21 µM | > 360 min | > 360 min | 0.9 min | – | 0.5 min | – | – |
